The text below walks through data of ChEMBL document CHEMBL4011632, “Design, Synthesis, and Evaluation of Thiazolidine-2,4-dione Derivatives as a Novel Class of Glutaminase Inhibitors” (J Med Chem, 2017).

In experiment [1] the target is T1, Glutaminase liver isoform, mitochondrial (Homo sapiens, UniProt Q9UI32).
T1 sequence (Q9UI32 whole entry): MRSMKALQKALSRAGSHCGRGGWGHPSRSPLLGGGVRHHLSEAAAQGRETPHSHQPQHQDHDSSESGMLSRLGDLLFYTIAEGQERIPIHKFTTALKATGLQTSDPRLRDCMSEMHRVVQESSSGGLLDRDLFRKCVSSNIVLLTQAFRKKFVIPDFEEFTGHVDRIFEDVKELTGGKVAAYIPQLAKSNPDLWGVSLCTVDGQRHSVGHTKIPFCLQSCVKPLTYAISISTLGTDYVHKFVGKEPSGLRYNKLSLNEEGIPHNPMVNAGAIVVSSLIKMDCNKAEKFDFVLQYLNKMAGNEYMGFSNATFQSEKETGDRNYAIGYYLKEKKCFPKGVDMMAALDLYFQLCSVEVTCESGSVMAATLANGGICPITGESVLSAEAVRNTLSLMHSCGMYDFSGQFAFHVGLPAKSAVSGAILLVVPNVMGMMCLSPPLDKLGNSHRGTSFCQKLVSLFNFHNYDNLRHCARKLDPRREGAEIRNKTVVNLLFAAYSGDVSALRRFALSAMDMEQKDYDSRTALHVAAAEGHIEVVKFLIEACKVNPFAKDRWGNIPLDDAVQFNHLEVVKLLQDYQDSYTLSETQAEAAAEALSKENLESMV
In words: Inhibition of recombinant human His-tagged GAB (P56 to V602 residues) expressed in Escherichia coli C41(DE3)pLysS using glutamine as substrate preincubated for 10 mins followed by substrate addition measured after 60 mins by glutamate dehydrogenase coupled enzyme assay.

The target of experiment [2] is T2, Glutaminase kidney isoform, mitochondrial (Homo sapiens, UniProt O94925).
T2 sequence (O94925 whole entry): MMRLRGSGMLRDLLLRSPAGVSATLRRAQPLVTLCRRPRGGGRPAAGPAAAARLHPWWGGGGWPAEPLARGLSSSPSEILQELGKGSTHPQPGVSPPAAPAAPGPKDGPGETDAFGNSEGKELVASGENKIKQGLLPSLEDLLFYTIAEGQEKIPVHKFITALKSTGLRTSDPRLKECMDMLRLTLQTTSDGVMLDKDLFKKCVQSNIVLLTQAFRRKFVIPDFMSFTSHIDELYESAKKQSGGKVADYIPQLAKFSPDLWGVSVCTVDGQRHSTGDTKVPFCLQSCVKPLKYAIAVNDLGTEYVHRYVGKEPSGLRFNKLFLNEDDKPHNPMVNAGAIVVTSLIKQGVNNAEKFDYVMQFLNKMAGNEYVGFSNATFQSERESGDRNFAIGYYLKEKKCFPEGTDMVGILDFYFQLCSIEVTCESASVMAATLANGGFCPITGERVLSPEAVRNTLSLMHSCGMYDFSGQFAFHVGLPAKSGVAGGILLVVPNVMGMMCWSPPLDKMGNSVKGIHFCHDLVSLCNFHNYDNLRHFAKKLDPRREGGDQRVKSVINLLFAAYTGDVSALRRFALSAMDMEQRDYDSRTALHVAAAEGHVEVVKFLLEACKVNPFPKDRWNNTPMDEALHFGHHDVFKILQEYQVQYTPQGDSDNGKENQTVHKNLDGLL
In words: Inhibition of recombinant human His-tagged KGA (L123 to L669 residues) expressed in Escherichia coli BL21(DE3)pLysS using glutamine substrate preincubated for 10 mins followed by substrate addition measured after 60 mins by glutamate dehydrogenase coupled enzyme assay.

The target in experiment [3] is T2, Glutaminase kidney isoform, mitochondrial. Description: Inhibition of recombinant human MCF7 cells derived His-tagged GAC (L123 to S598 residues) expressed in Escherichia coli C41(DE3)pLysS using glutamine as substrate preincubated for 10 mins followed by substrate addition measured after 60 mins by glutamate dehydrogenase coupled enzyme assay. In outline:
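Human GAC cloned from MCF7 cDNA into pET28a(+) as a His-tagged construct. Expressed in E. coli C41(DE3)pLysS in Terrific Broth with kanamycin, induced with 1 mM IPTG for 6 h at 25 °C. Purified on Ni2+ resin with 500 mM imidazole elution and exchanged into 50 mM NaH2PO4, 50 mM Tris-HCl pH 8.0, 2 mM DTT, 50% glycerol. Activity measured by two-step glutaminase assay.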

The species entered for a further experiment is Homo sapiens. In words: Selectivity index, ratio of IC50 for recombinant human His-tagged GAB (P56-V602 residues) expressed in Escherichia coli C41(DE3)pLysS to IC50 for recombinant human His-tagged KGA (L123 to L669 residues) expressed in Escherichia coli BL21(DE3)pLysS.
Experiment [4] deals with ASPC1. Description: Anticlonogenic activity against human Aspc-1 cells at 2 uM after 21 days by crystal violet staining based assay relative to control. In kind it is functional. Particulars: ASPC1, 504 h. An outline of the steps: (§1)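 Anchorage-dependent colony formation: AsPC-1 cells seeded at 1000 cells/well in six-well plates and treated with compound. Colony formation is expressed as percent of vehicle treatment. Mean ± SD from at least three independent experiments, each in duplicate.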

Experiment [5] relates to ASPC1. Description: Anticlonogenic activity against human Aspc-1 cells at 10 uM after 21 days by crystal violet staining based assay relative to control. In kind it is functional. Particulars: ASPC1, 504 h. In outline:
as §1

Experiment [6] concerns ASPC1. In words: Growth inhibition of human Aspc-1 cells after 72 hrs by MTS assay. In kind it is functional, cell-based. The note with it: ASPC1, 72 h. An outline of the steps: (§2)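 Growth inhibition by MTS viability read-out. Cells seeded in 96-well plates at 4000/well (AsPC-1) or 8500/well (MDA-MB-231). Mean ± SD from at least three independent experiments, each in duplicate.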

In a further experiment the test system is MDA-MB-231. Description: Growth inhibition of human MDA-MB-231 cells after 72 hrs by MTS assay. In kind it is functional, cell-based. Particulars: MDA-MB-231, 72 h. An outline of the steps:
as §2

As for `O=C1NC(=O)/C(=C/c2cc(-c3cccs3)n(-c3ccc(Br)cc3)c2-c2cccs2)S1`, the IC50 in experiment [1] turned out to be 3.78 µM; in experiment [2] it was 0.754 µM; in experiment [3], 1.27 µM. Besides, the Ratio IC50 in the experiment listed under Homo sapiens worked out at 5.

On to `COc1cc(-n2c(-c3cccs3)cc(/C=C3\SC(=O)NC3=O)c2-c2cccs2)ccc1-c1ccc(/C=C2\SC(=O)NC2=O)cc1`, for which 2 µM produced 89% inhibition in the experiment with ASPC1 [4]. In addition, the IC50 came to 0.269 µM in experiment [1]; 0.035 µM in experiment [2]; 0.053 µM in experiment [3]; 11.9 µM with ASPC1 [6]; 10.6 µM in the experiment on MDA-MB-231. The Ratio IC50 in the experiment filed under Homo sapiens came out at 7.7. For the same molecule, 10 µM produced 95% inhibition in the experiment with ASPC1 [5].

In turn, `CCc1cc(-c2ccc(-n3c(-c4cccs4)cc(/C=C4\SC(=O)NC4=O)c3-c3cccs3)cc2)ccc1/C=C1\SC(=O)NC1=O` showed an inhibition at 2 µM with ASPC1 [4] of 44%. Besides, the IC50 in experiment [1] came out at 1.72 µM; in experiment [2], 0.054 µM; in experiment [3], 0.391 µM; in the experiment with ASPC1 [6], 24.8 µM; in the experiment on MDA-MB-231 it was 26.3 µM. In addition, in the experiment listed under Homo sapiens, the Ratio IC50 is 32. In the experiment with ASPC1 [5], this molecule came in with an inhibition at 10 µM of 89%.

Regarding `Cc1cc(/C=C2\SC(=O)NC2=O)c(C)n1-c1ccc(Br)cc1`, the results for the IC50 in experiment [1], in experiment [2] and in experiment [3] were above 100 µM, 3.1 µM and 5.37 µM, respectively. Further, the Ratio IC50 in the experiment filed under Homo sapiens was above 32.

Take `CCc1cc(-c2ccc(-n3c(C)cc(/C=C4\SC(=O)NC4=O)c3C)cc2OC)ccc1/C=C1\SC(=O)NC1=O`: the IC50 in experiment [1] amounted to 1.19 µM; in experiment [2] it was 0.066 µM; in experiment [3], 0.177 µM. In addition, the Ratio IC50 in the experiment filed under Homo sapiens was 18.

In the case of `COc1cc(-n2c(C)cc(/C=C3\SC(=O)NC3=O)c2C)ccc1-c1ccc(/C=C2\SC(=O)NC2=O)cc1`, the IC50 in experiment [1] is 2.14 µM; in experiment [2], 0.243 µM; in experiment [3], 0.355 µM. Besides, the Ratio IC50 in the experiment filed under Homo sapiens was 8.8.

In turn, `CCc1cc(-c2ccc(-n3c(C)cc(/C=C4\SC(=O)NC4=O)c3C)cc2)ccc1/C=C1\SC(=O)NC1=O` yielded an inhibition at 2 µM with ASPC1 [4] of 28%. For the same molecule, the IC50 is 1.03 µM in experiment [1]; 0.039 µM in experiment [2]; 0.087 µM in experiment [3]; 12.5 µM with ASPC1 [6]; 15.3 µM in the experiment on MDA-MB-231. Further, in the experiment filed under Homo sapiens, the Ratio IC50 was 26. Moreover, in the experiment with ASPC1 [5], the inhibition at 10 µM stood at 59%.

On to `COc1cc(-n2c(-c3ccccc3)cc(/C=C3\SC(=O)NC3=O)c2-c2ccccc2)ccc1-c1ccc(/C=C2\SC(=O)NC2=O)cc1`, for which the inhibition at 2 µM with ASPC1 [4] is 90%. Also, the half-maximal inhibitory concentration (IC50) is 0.787 µM in experiment [1]; 0.048 µM in experiment [2]; 0.148 µM in experiment [3]; 12 µM in the experiment on ASPC1 [6]; 8.9 µM with MDA-MB-231. In the experiment listed under Homo sapiens, the Ratio IC50 turned out to be 16. Further, testing at 10 µM in the experiment with ASPC1 [5] gave an inhibition of 95%.

As to `CCc1cc(-c2ccc(-n3c(C)cc(/C=C4\SC(=O)NC4=O)c3C)cc2C#N)ccc1/C=C1\SC(=O)NC1=O`, the IC50 in experiment [1] amounted to 1.19 µM; in experiment [2] it was 0.059 µM; in experiment [3], 0.092 µM. The Ratio IC50 in the experiment listed under Homo sapiens amounted to 20.

For the molecule `Cc1cc(/C=C2\SC(=O)NC2=O)c(C)n1-c1ccc(-c2ccc(/C=C3\SC(=O)NC3=O)cc2)c(O)c1`, the IC50 in experiment [1] stood at 5.72 µM; in experiment [2], 0.247 µM; in experiment [3], 0.76 µM. Also, the Ratio IC50 in the experiment listed under Homo sapiens turned out to be 23.

In the experiment with ASPC1 [4], `CCc1cc(-c2ccc(-n3c(-c4ccccc4)cc(/C=C4\SC(=O)NC4=O)c3-c3ccccc3)cc2)ccc1/C=C1\SC(=O)NC1=O` returned an inhibition at 2 µM of 51%. In addition, the IC50 in experiment [1] was 1.24 µM; in experiment [2], 0.056 µM; in experiment [3], 0.217 µM; in the experiment on ASPC1 [6], 8.8 µM; in the experiment on MDA-MB-231, 8.2 µM. For the same molecule, the Ratio IC50 in the experiment listed under Homo sapiens came to 22. This molecule gave an inhibition at 10 µM in the experiment with ASPC1 [5] of 91%.

As to `O=C1NC(=O)/C(=C/c2cc(-c3ccccc3)n(-c3ccc(Br)cc3)c2-c2ccccc2)S1`, the IC50 is 11.8 µM in experiment [1], 4.9 µM in experiment [2] and 8.76 µM in experiment [3]. Moreover, the Ratio IC50 in the experiment listed under Homo sapiens amounted to 2.4.
